Results on 21 molecules are retold here after ChEMBL document CHEMBL4354846, “1,3-Dipolar Cycloaddition, HPLC Enantioseparation, and Docking Studies of Saccharin/Isoxazole and Saccharin/Isoxazoline Derivatives as Selective Carbonic Anhydrase IX and XII Inhibitors” (J Med Chem, 2020).

The source made the active and inactive calls. The rule behind the calls is not given here.

The target of data set [1] is Carbonic anhydrase 12 (Homo sapiens, UniProt O43570). Nature of the data set: Inhibition of recombinant human carbonic anhydrase 12 incubated for 15 mins prior to testing measured for 10 to 100 secs by phenol red-based stopped-flow CO2 hydration assay.
The target of data set [2] is Carbonic anhydrase 9 (Homo sapiens, UniProt Q16790). Nature of the data set: Inhibition of recombinant human carbonic anhydrase 9 incubated for 15 mins prior to testing measured for 10 to 100 secs by phenol red-based stopped-flow CO2 hydration assay.
Data set [3] addresses Carbonic anhydrase 2 (Homo sapiens, UniProt P00918). Nature of the data set: Inhibition of recombinant human carbonic anhydrase 2 incubated for 15 mins prior to testing measured for 10 to 100 secs by phenol red-based stopped-flow CO2 hydration assay.
The target in data set [4] is Carbonic anhydrase 1 (Homo sapiens, UniProt P00915). Nature of the data set: Inhibition of recombinant human carbonic anhydrase 1 incubated for 15 mins prior to testing measured for 10 to 100 secs by phenol red-based stopped-flow CO2 hydration assay.
Data set [5] can be described thus: Cytotoxicity against HGF cells assessed as reduction in LDH release at 0.05 to 200 uM measured after 24 hrs by CytoTox 96 nonradioactive cytotoxicity assay. It counts as cell-based. To be noted: human. In outline:
(§1)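 Primary human gingival fibroblasts from healthy donors, in DMEM with 10% FBS at 37 °C, 5% CO2. Treated 24 h after seeding with 0.05–200 μM compound (DMSO final 0.2%). Supernatants collected at 24, 48 and 72 h and spun 450 g for 4 min. LDH measured by a 30-min coupled tetrazolium reaction read at 490 nm, with 690 nm as background. Given as % of lysed-cell positive control.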
(In general: LDH leaks from cells whose membrane has failed.)

In data set [6] the test system is MCF7. Nature of the data set: Chemosensitization activity in human MCF7 cells assessed as induction of morphological changes by measuring cell detachment at 100 to 200 uM measured after 72 hrs in presence of doxorubicin under hypoxic condition by phase contrast light microscopic analysis. It counts as functional, cell-based. Put shortly: (§2)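 MCF7 seeded 10000/well, grown 24 h, then medium with CoCl2 100 μM for 48 h to induce hypoxia. Cells then given compound (0.05–200 μM, DMSO final 0.2%) with doxorubicin 2.5 μM for 72 h. Imaged by phase contrast light microscopy (×20) for cell shape and detachment, before the MTT step.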

Data set [7] is described as follows: Cytotoxicity against HGF cells assessed as reduction in cell viability at 100 to 200 uM measured after 72 hrs by MTT assay. It counts as cell-based. To be noted: human. Put shortly:
(§3)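 Gingival fibroblasts seeded and treated as for LDH: 0.05–200 μM compound, DMSO final 0.2%, read at 24, 48 and 72 h. MTT 0.5 mg/mL for 5 h at 37 °C, formazan dissolved in DMSO, read at 570 nm. Viability normalized to 0.2% DMSO control. One-way ANOVA with Tukey tests.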
Background: Tetrazolium assays rely on reduction of a dye to a coloured formazan, in cell work by metabolically active cells.

Data set [8] has as its system MCF7. Nature of the data set: Chemosensitization activity in human MCF7 cells assessed as induction of morphological changes by measuring rounded cells at 100 to 200 uM measured after 72 hrs in presence of doxorubicin under hypoxic condition by phase contrast light microscopic analysis. It counts as functional, cell-based. Put shortly: as §2
The nature of data set [9]: Cytotoxicity against HGF cells assessed as reduction in cell viability at 0.05 to 5 uM measured after 72 hrs by MTT assay. The data set is classed as cell-based. To be noted: human. In outline: as §3
The test system of data set [10] is MCF7. Nature of the data set: Chemosensitization activity in human MCF7 cells assessed as reduction in cell viability at 100 to 200 uM measured after 72 hrs in presence of doxorubicin under hypoxic condition by MTT assay. The data set is classed as functional, cell-based. In outline: (§4)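 MCF7 in DMEM high glucose with 10% FBS, 37 °C, 5% CO2. Seeded 10000/well for 24 h, then CoCl2 100 μM for 48 h (hypoxia). Treated 72 h with compound 0.05–200 μM plus doxorubicin 2.5 μM, DMSO final 0.2%. MTT 0.5 mg/mL for 5 h at 37 °C, formazan dissolved in DMSO, read at 570 nm. Normalized to DMSO+CoCl2+doxorubicin control. Three experiments; one-way ANOVA with Tukey.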

The nature of data set [11]: Cytotoxicity against HGF cells assessed as cell viability at 100 to 200 uM measured after 24 to 48 hrs by MTT assay relative to control. The data set is classed as cell-based. To be noted: human, read-out: Activity. Put shortly:
as §3

Data set [12] can be described thus: Cytotoxicity against HGF cells assessed as reduction in LDH release at 0.05 to 200 uM measured after 48 to 72 hrs by CytoTox 96 nonradioactive cytotoxicity assay. It counts as cell-based. Particulars: human. In outline:
as §1

The nature of data set [13]: Cytotoxicity against HGF cells assessed as reduction in cell viability at 0.05 to 50 uM measured after 24 to 48 hrs by MTT assay. Particulars: human, 50 to 200 µM; in the assay text read “50 to 200 uM” for “0.05 to 50 uM”. The data set is classed as cell-based. In outline: as §3
The nature of data set [14]: Cytotoxicity against HGF cells assessed as reduction in cell viability at 0.05 to 200 uM measured up to 72 hrs by MTT assay. It counts as cell-based. Particulars: human. Put shortly: as §3
Data set [15] is described as follows: Cytotoxicity against HGF cells assessed as reduction in LDH release at 0.05 to 200 uM measured up to 72 hrs by CytoTox 96 nonradioactive cytotoxicity assay. The data set is classed as cell-based. Particulars: human. Put shortly: as §1
The test system of data set [16] is MCF7. Nature of the data set: Chemosensitization activity in human MCF7 cells assessed as reduction in cell viability at 0.05 to 200 uM measured after 72 hrs in presence of doxorubicin under hypoxic condition by MTT assay. The data set is classed as functional, cell-based. In outline:
as §4

Data set [17] relates to MCF7. Nature of the data set: Cytotoxicity against human MCF7 cells assessed as reduction in cell viability measured after 72 hrs under hypoxic condition by MTT assay. It counts as functional, cell-based. To be noted: MCF7, 72 h. Put shortly:
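MCF7 given CoCl2 100 μM for 48 h to induce hypoxia, then doxorubicin alone at 0.05–200 μM for 72 h. Viability read by MTT: 0.5 mg/mL for 5 h at 37 °C, formazan dissolved in DMSO, absorbance at 570 nm, cell-free wells as background.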

Carbonic anhydrase 12, sequence (O43570 whole entry): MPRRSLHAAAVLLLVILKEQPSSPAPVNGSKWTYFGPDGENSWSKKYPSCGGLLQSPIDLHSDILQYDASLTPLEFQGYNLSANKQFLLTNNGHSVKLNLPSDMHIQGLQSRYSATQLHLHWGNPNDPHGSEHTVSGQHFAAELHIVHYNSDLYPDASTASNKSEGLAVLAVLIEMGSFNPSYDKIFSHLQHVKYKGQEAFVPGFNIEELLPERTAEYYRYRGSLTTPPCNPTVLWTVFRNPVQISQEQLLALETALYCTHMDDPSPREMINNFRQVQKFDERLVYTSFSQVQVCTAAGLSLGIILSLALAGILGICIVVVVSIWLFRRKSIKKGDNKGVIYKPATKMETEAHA
Carbonic anhydrase 1, sequence (P00915 whole entry): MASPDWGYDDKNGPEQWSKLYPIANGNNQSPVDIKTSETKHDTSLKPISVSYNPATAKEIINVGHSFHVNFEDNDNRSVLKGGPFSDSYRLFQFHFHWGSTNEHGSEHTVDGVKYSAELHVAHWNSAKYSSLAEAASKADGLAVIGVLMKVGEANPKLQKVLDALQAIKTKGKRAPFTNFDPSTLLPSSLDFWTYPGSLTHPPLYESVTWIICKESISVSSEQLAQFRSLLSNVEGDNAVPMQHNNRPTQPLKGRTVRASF

Turning to `COc1ccccc1C1=NOC(CN2C(=O)c3ccccc3S2(=O)=O)C1` (configuration not stated), the Ki in data set [1] was 9.4 nM; in data set [2], more than 10000 nM; in data set [3] it was more than 10000 nM; in data set [4], more than 10000 nM.
For `O=C1c2ccccc2S(=O)(=O)N1C[C@H]1CC(c2cccs2)=NO1`, the results for the Ki in data set [2], in [3] and in data set [4] were 26.4 nM, more than 10000 nM and 358 nM, respectively.
`O=C1c2ccccc2S(=O)(=O)N1C[C@H]1CC(c2ccccc2)=NO1`: the Ki in [1] is 48.9 nM; in data set [2] it was 30 nM; in [3], more than 10000 nM; in [4], more than 10000 nM.
For `O=C1c2ccccc2S(=O)(=O)N1Cc1cc(-c2cccc([N+](=O)[O-])c2)no1`, the values for the inhibitory constant (Ki) in data set [2], in data set [3] and in [4] were 230 nM, more than 10000 nM and more than 10000 nM, respectively.
For the molecule `COc1ccc(-c2cc(CN3C(=O)c4ccccc4S3(=O)=O)on2)cc1`, the Activity result was “Toxic” in [5]; “Toxic” in data set [7]; “Non-Toxic” in data set [9]; “Non-Toxic” in data set [12]; “Toxic” in data set [13]. Further, the Ki in data set [2] was 22.1 nM; in [3] it was more than 10000 nM; in data set [4] it was more than 10000 nM. The outcome in data set [6], in data set [8] and in [10] was Active. For the same molecule, the viability at up to 200 µM in [11] is less than 50%.
Turning to `O=C1c2ccccc2S(=O)(=O)N1Cc1cc(-c2ccccn2)no1`, the Ki in [2] is 245 nM; in [3], more than 10000 nM; in data set [4], more than 10000 nM.
`O=C1c2ccccc2S(=O)(=O)N1CC1CC(c2ccc([N+](=O)[O-])cc2)=NO1` (configuration not stated): the Ki in [2] is 235 nM; in data set [3] it was more than 10000 nM; in data set [4], more than 10000 nM.
On to `O=C1c2ccccc2S(=O)(=O)N1Cc1cc(-c2cccs2)no1`, for which the Ki in data set [2] was 7.5 nM; in data set [3], more than 10000 nM; in data set [4] it was more than 10000 nM.
As to `COc1ccc(C2=NOC(CN3C(=O)c4ccccc4S3(=O)=O)C2)cc1` (configuration not stated), the Ki in data set [1] is 8.1 nM; in data set [2], 139 nM; in [4], more than 10000 nM.
In the case of `O=C1c2ccccc2S(=O)(=O)N1Cc1cc(-c2cccnc2)no1`, the Ki in [2] was 86.2 nM; in data set [3], more than 10000 nM; in data set [4], more than 10000 nM.
As to `O=C1c2ccccc2S(=O)(=O)N1C[C@@H]1CC(c2cccs2)=NO1`, the figures for the Ki in data set [2], in data set [3] and in data set [4] were 2.4 nM, 13.1 nM and 365 nM, respectively.
Taken in the same sequence, the figures for `COc1cccc(C2=NOC(CN3C(=O)c4ccccc4S3(=O)=O)C2)c1` (configuration not stated) were more than 10000 nM, more than 10000 nM and more than 10000 nM.
Take `COc1ccccc1-c1cc(CN2C(=O)c3ccccc3S2(=O)=O)on1`: the Ki in data set [2], in data set [3] and in data set [4] was more than 10000 nM throughout.
As to `COc1cccc(-c2cc(CN3C(=O)c4ccccc4S3(=O)=O)on2)c1`, the results for the inhibition constant (Ki) in data set [2], in [3] and in data set [4] were 247 nM, more than 10000 nM and more than 10000 nM, respectively.
As for `O=C1c2ccccc2S(=O)(=O)N1CC1CC(c2ccccn2)=NO1` (configuration not stated), the Ki in data set [2] is 258 nM; in data set [3], more than 10000 nM; in data set [4], more than 10000 nM.
`O=C1c2ccccc2S(=O)(=O)N1CC1CC(c2cccnc2)=NO1` (configuration not stated): the inhibitory constant (Ki) in data set [2] was 274 nM; in data set [3], more than 10000 nM; in [4] it was more than 10000 nM.
Consider `O=C1c2ccccc2S(=O)(=O)N1Cc1cc(-c2ccc([N+](=O)[O-])cc2)no1`, for which the Activity entry in data set [14] and in [15] was “Non-Toxic” each time. The result in data set [6] and in [8] was Active. In addition, the inhibitory constant (Ki) in [3] and in data set [4] was more than 10000 nM throughout. Moreover, the result in data set [16] was inactive.
With `O=C1c2ccccc2S(=O)(=O)N1Cc1cc(-c2ccccc2)no1`, the Ki in data set [2] was 50.9 nM; in data set [3], more than 10000 nM; in [4] it was more than 10000 nM.
As to `COc1cccc2c1C(=O)c1c(O)c3c(c(O)c1C2=O)C[C@@](O)(C(=O)CO)C[C@@H]3O[C@H]1C[C@H](N)[C@H](O)[C@H](C)O1` [DOXORUBICIN], the 50% inhibitory concentration (IC50) in data set [17] is 5000 to 50000 nM.
Turning to `O=C1c2ccccc2S(=O)(=O)N1C[C@@H]1CC(c2ccccc2)=NO1`, the inhibitory constant (Ki) is 36.5 nM in data set [1], 29.3 nM in [2], more than 10000 nM in data set [3] and more than 10000 nM in data set [4].
Turning to `O=C1c2ccccc2S(=O)(=O)N1CC1CC(c2cccc([N+](=O)[O-])c2)=NO1` (configuration not stated), the Ki in data set [2] is 103 nM; in data set [3] it was more than 10000 nM; in data set [4] it was more than 10000 nM.

A word on the Ki: it is a dissociation constant, usually derived from enzyme kinetics or from competition with a known ligand. A word on the IC50: it is the concentration needed to halve the response being measured.
